Laboratory results as given in ChEMBL document CHEMBL2177098, “Synthesis and evaluation of novel ¹⁸F labeled 2-pyridinylbenzoxazole and 2-pyridinylbenzothiazole derivatives as ligands for positron emission tomography (PET) imaging of β-amyloid plaques” (J Med Chem, 2012).

Assays:
[1] = Displacement of [125I]-IMPY from amyloid beta (1 to 42) fibrils after 2 hrs by gamma-counting analysis
Outline: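 Competition binding with aggregated Aβ1-42 fibrils and [125I]IMPY (60000−100000 cpm/100 μL) in 0.05% BSA (1 mL total); inhibitors 10⁻⁴−10^−8.5 M in ethanol. Incubated 37 °C for 2 h, then GF/B vacuum filtration with PBS (0.02 M, pH 7.4) washes and γ counting. Three repeats; IC50 converted to Ki by Cheng−Prusoff.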

Stomach [2] = assay: Drug uptake in ICR mouse stomach assessed per organ at 370 kBq/100 ul, iv at 60 mins by gamma-counting analysis; assay type: ADME, organism-based; settings: in vivo, 1 h
Outline: (§1)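 Normal male ICR mice (5 weeks, about 20 g) received the ¹⁸F tracer in saline (370 KBq per 100 μL) by tail-vein injection. Groups of n = 5 were killed at 2, 10, 30 and 60 min. Organs were removed, weighed and γ-counted against diluted aliquots of the injectate, giving % dose per gram. Stomach and intestine were expressed per organ. The brain ratio is 2 min/60 min uptake. Values are mean ± SD.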

Lung [3] = assay: Drug uptake in ICR mouse lung at 370 kBq/100 ul, iv at 60 mins by gamma-counting analysis; assay type: ADME, organism-based; settings: in vivo, 1 h
Outline: (§2)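 Male ICR mice (5 weeks, about 20 g) got 18F tracer in saline (370 KBq per 100 μL) via tail vein; n = 5 per time point, killed at 2, 10, 30, 60 min. Organs weighed and γ-counted; percent dose per gram wet tissue from comparison with diluted injectate aliquots.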

Intestine [4] = assay: Drug uptake in ICR mouse intestine assessed per organ at 370 kBq/100 ul, iv at 2 mins by gamma-counting analysis; assay type: ADME, organism-based; settings: in vivo
Outline: (§3)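 Male ICR mice (5 weeks, about 20 g) got 18F tracer in saline (370 KBq per 100 μL) via tail vein; n = 5 per time point, killed at 2, 10, 30, 60 min. Organs removed and γ-counted against diluted injectate; expressed as % injected dose per organ.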

Intestine [5] = assay: Drug uptake in ICR mouse intestine assessed per organ at 370 kBq/100 ul, iv at 10 mins by gamma-counting analysis; assay type: ADME, organism-based; settings: in vivo; outline: as §3
Spleen [6] = assay: Drug uptake in ICR mouse spleen at 370 kBq/100 ul, iv at 30 mins by gamma-counting analysis; assay type: ADME, organism-based; settings: in vivo, 0.5 h; outline: as §2
Heart [7] = assay: Drug uptake in ICR mouse heart at 370 kBq/100 ul, iv at 30 mins by gamma-counting analysis; assay type: ADME, organism-based; settings: in vivo, 0.5 h; outline: as §2
Liver [8] = assay: Drug uptake in ICR mouse liver at 370 kBq/100 ul, iv at 10 mins by gamma-counting analysis; assay type: ADME, organism-based; settings: in vivo; outline: as §2
Liver [9] = assay: Drug uptake in ICR mouse liver at 370 kBq/100 ul, iv at 2 mins by gamma-counting analysis; assay type: ADME, organism-based; settings: in vivo; outline: as §2
Blood [10] = assay: Drug uptake in ICR mouse blood at 370 kBq/100 ul, iv at 30 mins by gamma-counting analysis; assay type: ADME, organism-based; settings: in vivo, 0.5 h; outline: as §2
Liver [11] = assay: Drug uptake in ICR mouse liver at 370 kBq/100 ul, iv at 60 mins by gamma-counting analysis; assay type: ADME, organism-based; settings: in vivo, 1 h; outline: as §2
Stomach [12] = assay: Drug uptake in ICR mouse stomach assessed per organ at 370 kBq/100 ul, iv at 30 mins by gamma-counting analysis; assay type: ADME, organism-based; settings: in vivo, 0.5 h; outline: as §3
Stomach [13] = assay: Drug uptake in ICR mouse stomach assessed per organ at 370 kBq/100 ul, iv at 2 mins by gamma-counting analysis; assay type: ADME, organism-based; settings: in vivo; outline: as §3
Brain [14] = assay: Drug uptake in ICR mouse brain at 370 kBq/100 ul, iv at 10 mins by gamma-counting analysis; assay type: ADME, organism-based; settings: in vivo; outline: as §2
Spleen [15] = assay: Drug uptake in ICR mouse spleen at 370 kBq/100 ul, iv at 10 mins by gamma-counting analysis; assay type: ADME, organism-based; settings: in vivo; outline: as §2
Spleen [16] = assay: Drug uptake in ICR mouse spleen at 370 kBq/100 ul, iv at 60 mins by gamma-counting analysis; assay type: ADME, organism-based; settings: in vivo, 1 h; outline: as §2
Stomach [17] = assay: Drug uptake in ICR mouse stomach assessed per organ at 370 kBq/100 ul, iv at 10 mins by gamma-counting analysis; assay type: ADME, organism-based; settings: in vivo; outline: as §3
Heart [18] = assay: Drug uptake in ICR mouse heart at 370 kBq/100 ul, iv at 2 mins by gamma-counting analysis; assay type: ADME, organism-based; settings: in vivo; outline: as §2
Heart [19] = assay: Drug uptake in ICR mouse heart at 370 kBq/100 ul, iv at 60 mins by gamma-counting analysis; assay type: ADME, organism-based; settings: in vivo, 1 h; outline: as §2
Brain [20] = assay: Drug uptake in ICR mouse brain at 370 kBq/100 ul, iv at 60 mins by gamma-counting analysis; assay type: ADME, organism-based; settings: in vivo, 1 h; outline: as §2
Intestine [21] = assay: Drug uptake in ICR mouse intestine assessed per organ at 370 kBq/100 ul, iv at 30 mins by gamma-counting analysis; assay type: ADME, organism-based; settings: in vivo, 0.5 h; outline: as §3
Spleen [22] = assay: Drug uptake in ICR mouse spleen at 370 kBq/100 ul, iv at 2 mins by gamma-counting analysis; assay type: ADME, organism-based; settings: in vivo; outline: as §2
Brain [23] = assay: Ratio of drug uptake in brain at 2 mins to drug uptake in brain at 60 mins in ICR mouse at 370 KBq/100 ul, iv; assay type: ADME, organism-based; settings: in vivo; outline: as §1
Liver [24] = assay: Drug uptake in ICR mouse liver at 370 kBq/100 ul, iv at 30 mins by gamma-counting analysis; assay type: ADME, organism-based; settings: in vivo, 0.5 h; outline: as §2
Brain [25] = assay: Drug uptake in ICR mouse brain at 370 kBq/100 ul, iv at 30 mins by gamma-counting analysis; assay type: ADME, organism-based; settings: in vivo, 0.5 h; outline: as §2
Kidney [26] = assay: Drug uptake in ICR mouse kidney at 370 kBq/100 ul, iv at 60 mins by gamma-counting analysis; assay type: ADME, organism-based; settings: in vivo, 1 h; outline: as §2
Bone [27] = assay: Drug uptake in ICR mouse bone at 370 kBq/100 ul, iv at 60 mins by gamma-counting analysis; assay type: ADME, organism-based, Bone element; settings: in vivo, 1 h; outline: as §2
Kidney [28] = assay: Drug uptake in ICR mouse kidney at 370 kBq/100 ul, iv at 2 mins by gamma-counting analysis; assay type: ADME, organism-based; settings: in vivo; outline: as §2
Heart [29] = assay: Drug uptake in ICR mouse heart at 370 kBq/100 ul, iv at 10 mins by gamma-counting analysis; assay type: ADME, organism-based; settings: in vivo; outline: as §2
Blood [30] = assay: Drug uptake in ICR mouse blood at 370 kBq/100 ul, iv at 60 mins by gamma-counting analysis; assay type: ADME, organism-based; settings: in vivo, 1 h; outline: as §2
Brain [31] = assay: Drug uptake in wild type C57BL6 mouse brain at 370 KBq/100 ul after 1 hr by autoradiographic analysis; assay type: ADME, tissue-based; settings: in vitro
Outline: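 Paraffin brain sections from 12-month-old male control C57BL6 mice were deparaffinized through xylene and graded ethanol, then held in PBS (0.2 M, pH 7.4) for 30 min. They were incubated with the ¹⁸F tracer (370 KBq per 100 μL) for 1 h at room temperature. Sections were washed in 40% EtOH, rinsed with water for 1 min, dried, and exposed to a phosphor plate for 2 h. The same sections were then stained with thioflavin S.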

Blood [32] = assay: Drug uptake in ICR mouse blood at 370 kBq/100 ul, iv at 2 mins by gamma-counting analysis; assay type: ADME, organism-based; settings: in vivo; outline: as §2
Brain [33] = assay: Drug uptake in ICR mouse brain at 370 kBq/100 ul, iv at 2 mins by gamma-counting analysis; assay type: ADME, organism-based; settings: in vivo; outline: as §2
Intestine [34] = assay: Drug uptake in ICR mouse intestine assessed per organ at 370 kBq/100 ul, iv at 60 mins by gamma-counting analysis; assay type: ADME, organism-based; settings: in vivo, 1 h; outline: as §3
Kidney [35] = assay: Drug uptake in ICR mouse kidney at 370 kBq/100 ul, iv at 10 mins by gamma-counting analysis; assay type: ADME, organism-based; settings: in vivo; outline: as §2
Bone [36] = assay: Drug uptake in ICR mouse bone at 370 kBq/100 ul, iv at 2 mins by gamma-counting analysis; assay type: ADME, organism-based, Bone element; settings: in vivo; outline: as §2
[37] = n-Octanol-PBS buffer partition coefficient, log D of the compound at 1.5 MBq after 3 mins at pH 7.4; assay type: physicochemical
Outline: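 The tracer was partitioned between n-octanol and PBS by vortexing for 3 min at room temperature, then centrifuged for 5 min at 3000 rpm. Samples of the octanol (50 μL) and aqueous (500 μL) layers were counted. log D is the log of the octanol/PBS counts-per-gram ratio. The octanol layer was repartitioned until values were consistent. Measured in triplicate and repeated three times.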

Lung [38] = assay: Drug uptake in ICR mouse lung at 370 kBq/100 ul, iv at 2 mins by gamma-counting analysis; assay type: ADME, organism-based; settings: in vivo; outline: as §2
Lung [39] = assay: Drug uptake in ICR mouse lung at 370 kBq/100 ul, iv at 30 mins by gamma-counting analysis; assay type: ADME, organism-based; settings: in vivo, 0.5 h; outline: as §2
Blood [40] = assay: Drug uptake in ICR mouse blood at 370 kBq/100 ul, iv at 10 mins by gamma-counting analysis; assay type: ADME, organism-based; settings: in vivo; outline: as §2
Bone [41] = assay: Drug uptake in ICR mouse bone at 370 kBq/100 ul, iv at 10 mins by gamma-counting analysis; assay type: ADME, organism-based, Bone element; settings: in vivo; outline: as §2
Kidney [42] = assay: Drug uptake in ICR mouse kidney at 370 kBq/100 ul, iv at 30 mins by gamma-counting analysis; assay type: ADME, organism-based; settings: in vivo, 0.5 h; outline: as §2
Lung [43] = assay: Drug uptake in ICR mouse lung at 370 kBq/100 ul, iv at 10 mins by gamma-counting analysis; assay type: ADME, organism-based; settings: in vivo; outline: as §2
Bone [44] = assay: Drug uptake in ICR mouse bone at 370 kBq/100 ul, iv at 30 mins by gamma-counting analysis; assay type: ADME, organism-based, Bone element; settings: in vivo, 0.5 h; outline: as §2

Molecule CN(C)c1ccc(-c2nc3ccc(OCCF)cc3s2)cn1 has a Ki [1] of 2.7 nM.
Work on CN(C)c1ccc(-c2nc3ccc(OCCOCCOCC[18F])cc3s2)cn1 yielded a Drug uptake (Stomach [2]) of 11.34 %ID, a Drug uptake (Lung [3]) of 2.33 % ID/g and a Drug uptake (Intestine [4]) of 4.68 %ID. For the same molecule, the Drug uptake (Intestine [5]) was 10.4 %ID, the Ki [1] was 5.8 nM and the Drug uptake (Spleen [6]) was 2.59 % ID/g. It also gave a Drug uptake (Heart [7]) of 2.62 % ID/g, a Drug uptake (Liver [8]) of 11.6 % ID/g and a Drug uptake (Liver [9]) of 12.9 % ID/g. For the same molecule, the Drug uptake (Blood [10]) was 4.96 % ID/g, the Drug uptake (Liver [11]) was 4.75 % ID/g and the Drug uptake (Stomach [12]) was 14.13 %ID. It also gave a Drug uptake (Stomach [13]) of 2.55 %ID, a Drug uptake (Brain [14]) of 2.64 % ID/g and a Drug uptake (Spleen [15]) of 2.97 % ID/g. For the same molecule, the Drug uptake (Spleen [16]) was 1.47 % ID/g, the Drug uptake (Stomach [17]) was 8.98 %ID and the Drug uptake (Heart [18]) was 4.5 % ID/g. It also gave a Drug uptake (Heart [19]) of 2.02 % ID/g, a Drug uptake (Brain [20]) of 1.84 % ID/g and a Drug uptake (Intestine [21]) of 19.57 %ID. It also gave a Drug uptake (Spleen [22]) of 3.14 % ID/g, a Ratio (Brain [23]) of 1.77 and a Drug uptake (Liver [24]) of 6.79 % ID/g. It also gave a Drug uptake (Brain [25]) of 1.98 % ID/g, a Drug uptake (Kidney [26]) of 3.01 % ID/g and a Drug uptake (Bone [27]) of 1.58 % ID/g. For the same molecule, the Drug uptake (Kidney [28]) was 6.82 % ID/g, the Drug uptake (Heart [29]) was 3.3 % ID/g and the Drug uptake (Blood [30]) was 3.79 % ID/g. The Drug uptake (Brain [31]) was “Not Active”, the Drug uptake (Blood [32]) was 9.79 % ID/g and the Drug uptake (Brain [33]) was 3.26 % ID/g. For the same molecule, the Drug uptake (Intestine [34]) was 26.66 %ID, the Drug uptake (Kidney [35]) was 5.45 % ID/g and the Drug uptake (Bone [36]) was 1.86 % ID/g. It also gave a logD at 0.05 h [37] of 3.08, a Drug uptake (Lung [38]) of 6.69 % ID/g and a Drug uptake (Lung [39]) of 3.28 % ID/g. The Drug uptake (Blood [40]) was 5.44 % ID/g, the Drug uptake (Bone [41]) was 0.95 % ID/g and the Drug uptake (Kidney [42]) was 3.88 % ID/g. For the same molecule, the Drug uptake (Lung [43]) was 4.59 % ID/g and the Drug uptake (Bone [44]) was 1.64 % ID/g.
